Assay results: publication PMC10746523 (iScience, 2023)
Read-outs that look alike come from different tables or passages of the source.

How the values were obtained:
[1] = Photophysical characterization and relative fluorescence quantum yield; format: physicochemical; settings: for Quantum Yield (relative fluorescence quantum yield, ΦFrel): ethanol, standard coumarin 343, 405/475 nm
How it was run: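 Relative quantum yield in ethanol: absorbance at 405 nm and fluorescence at ex/em 405/475 nm were measured for samples and for the coumarin 343 reference (Q_r 0.63 in ethanol). The refractive-index ratio was taken as 1.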

[2] = Determination of pKa by UV-Vis absorbance; format: physicochemical; settings: MES and Tris buffers of different pH, pH 5.2
[3] = pH dependence of fluorescence intensity; format: physicochemical; settings: 405/475 nm; 1 µM
[4] = Microplate time- and pH-dependent fluorescence response to ONOO−; settings: probe 1 μM, ONOO− 600 μM
How it was run: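 Water-soluble probe (1 μM) was treated with ONOO⁻ (600 μM) in 50 mM MES (pH 5.8) or 50 mM Tris (pH 6.8, 7.8, 8.8). Fluorescence (ex/em 405/475 nm) was read on a microplate reader over time and expressed relative to untreated samples at t = 0 min.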

[5] = Selectivity against RONS, microplate F/F0; settings: for F/F0: probe 1 μM
How it was run: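 Probe (1 μM final, from a 100 μM DMSO stock) was mixed with each RONS (estimated 600 μM) in 50 mM Tris pH 7.5 containing 600 μM EDTA. HO· was generated in situ from Fe(ClO₄)₂ plus H₂O₂ (36 mM), and ¹O₂ from NaOCl plus H₂O₂. Plate fluorescence (405/475 nm) was read at 1 and 60 min; F/F₀ = 60-min reading over t₀.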

PCLS = experiment: Confocal imaging of PCLS exposed to nitrogen mustard; format: cell-based, mice; settings: 75 μM TEG-TC-ONOO–, compared to 75 μM LNPs with ∼4 μM DPPC-TC-ONOO–
[6] = Solubility, stated in words; format: physicochemical; settings: aqueous media and buffers
[7] = in ethanol, cited from earlier work
[8] = cited from earlier work
[9] = Competitive oxidation assay with the ketone 1; settings: ketone 1 (600 μM) alone treated with ONOO− (600 μM), Tris pH 7.5
How it was run: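 Ketone-competition variant of the microplate assay in 50 mM Tris pH 7.5: ketone competitor (600 μM) with ONOO⁻ (600 μM), alone or added after the probe (1 μM) had been pre-mixed 5 min with ONOO⁻ (600 μM). Probe plus ONOO⁻ without competitor was run in parallel. Fluorescence (ex/em 405/475 nm) was followed over time.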

Question: For `O=c1oc2cc(O)ccc2cc1-n1cc(COCCOCCOCCO)nn1` [TEG-TC, 7-hydroxy-3-(4-((2-(2-(2-hydroxyethoxy)ethoxy)ethoxy)methyl)-1H-1,2,3-triazol-1-yl)-2H-chromen-2-one], which Brightness [1] is on record?
Answer: 10305

Question: What about the “Extinction Coefficient” value [1] of the same molecule?
Answer: 15613 M⁻¹ cm⁻¹

Question: What about the “Max Em” value [1] of the same molecule?
Answer: 471.4 nm

Question: And the “Max Ex” value [1]?
Answer: 397.0 nm

Question: What about the Relative brightness [1] of the same molecule?
Answer: 41.1

Question: What about the “Quantum Yield (relative fluorescence quantum yield, ΦFrel)” value [1] of the same molecule?
Answer: 0.66

Question: And the pKa [2]?
Answer: 7.1 ± 0.1

Question: What about the “fluorescence signal intensity at pH 7.5–8.8 relative to pH 5.8” value [3] of the same molecule?
Answer: 18- to 20 fold

Question: For `O=C(Oc1ccc(CCC(=O)C(F)(F)F)cc1)Oc1ccc2cc(-n3cc(COCCOCCOCCO)nn3)c(=O)oc2c1` [TEG-TC-ONOO^–, 3-(4-((2-(2-(2-hydroxyethoxy)ethoxy)ethoxy)methyl)-1H-1,2,3-triazol-1-yl)-2-oxo-2H-chromen-7-yl (4-(4,4,4-trifluoro-3-oxobutyl)phenyl) carbonate], which Brightness [1] is on record?
Answer: 358

Question: What about the “Extinction Coefficient” value [1] of the same molecule?
Answer: 4475 M⁻¹ cm⁻¹

Question: And the “Max Em” value [1]?
Answer: 472.0 nm

Question: And the “Max Ex” value [1]?
Answer: 400.0 nm

Question: What about the Relative brightness [1] of the same molecule?
Answer: 1.4

Question: And the “Quantum Yield (relative fluorescence quantum yield, ΦFrel)” value [1]?
Answer: 0.08

Question: What about the fluorescence generation ([4]; pH 5.8 and 6.8) of the same molecule?
Answer: little or no fluorescence generation

Question: What about the “fluorescence relative to untreated sample (t = 0 min)” value ([4]; pH 7.8, until 30 min) of the same molecule?
Answer: up to 6.5 times

Question: And the “fluorescence relative to untreated sample (t = 0 min)” value ([4]; pH 8.8, until 30 min)?
Answer: ≤ 8 times

Question: What about the “relative fluorescence enhancement for ONOO− compared to the other RONS” value [5] of the same molecule?
Answer: ~36 fold

Question: And the “fluorescence intensity stronger than background” value ([5]; H2O2 600 μM, 60 min)?
Answer: 16%

Question: And the F/F0 ([5]; H2O2 600 μM, 60 min)?
Answer: 1.16

Question: What about the increase in fluorescence ([5]; ONOO− 600 μM, 60 min) of the same molecule?
Answer: ~570%

Question: And the F/F0 ([5]; ONOO− 600 μM, 60 min)?
Answer: 6.69

Question: And the increase in fluorescence ([5]; absence of a redox species, 60 min)?
Answer: 13%

Question: What about the F/F0 ([5]; absence of a redox species, 60 min, Tris pH 7.5) of the same molecule?
Answer: 1.13

Question: What about the change in fluorescence ([5]; species other than ONOO−, 600 μM, 60 min) of the same molecule?
Answer: only negligible levels of change in fluorescence

Question: And the F/F0 ([5]; ·NO 600 μM, 60 min)?
Answer: 1.03

Question: And the “signal within PCLS exposed to NM (405 nm excitation)” value (PCLS)?
Answer: considerably weak signals

Question: And the solubility [6]?
Answer: highly soluble

Question: With `O=C(O)c1cc2cc3c4c(c2oc1=O)CCCN4CCC3` [coumarin 343] as the molecule, how does the “absolute fluorescence quantum yield (ΦF)” value [7] read?
Answer: 0.63

Question: What about the “quantum yield of reference standard (Qr)” value ([7]; ref Sigma Aldrich) of the same molecule?
Answer: 0.63

Question: With `O=NOO` [ONOOH, peroxynitrous acid] as the molecule, how does the chemical half-life [8] read?
Answer: 0.63 s

Question: What about the pKa [8] of the same molecule?
Answer: 6.8

Question: What about the biological half-life ([8]; estimated, depends on concentration of biological targets) of the same molecule?
Answer: 10–20 ms

Question: With `O=C(CCc1ccc(O)cc1)C(F)(F)F` [Compound 1, 1,1,1-trifluoro-4-(4-hydroxyphenyl)butan-2-one] as the molecule, how does the fluorescence generation [9] read?
Answer: no fluorescence
